# According to ChEMBL document CHEMBL5331127, “Discovery of ARD-2051 as a Potent and Orally Efficacious Proteolysis Targeting Chimera (PROTAC) Degrader of Androgen Receptor for the Treatment of Advanced Prostate Cancer” (J Med Chem, 2023):
# Legend:
# [1] = Drug concentration in ICR mouse plasma at 10 mg/kg, po measured after 1 hr; format: ADME, organism-based
# Procedure, shortened: (§1)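 Mice given a single 10 mg/kg dose by oral gavage, 3 mice per time point. Plasma drug levels measured at 1, 3, 6 and 24 h; mean ± SD reported.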
# [2] = Drug concentration in ICR mouse plasma at 10 mg/kg, po measured after 3 hrs; format: ADME, organism-based; procedure, shortened: as §1
# [3] = Drug concentration in ICR mouse plasma at 10 mg/kg, po measured after 6 hrs; format: ADME, organism-based; procedure, shortened: as §1
# [4] = Drug concentration in ICR mouse plasma at 10 mg/kg, po measured after 24 hrs; format: ADME, organism-based; procedure, shortened: as §1
# [5] = system: VCaP; assay: Growth inhibition in human VCaP cells incubated for 4 days by WST-8 assay relative to control; format: functional; conditions: time 4 day
# Procedure, shortened: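 VCaP prostate cancer cells (ATCC) were maintained in DMEM with Glutamax plus 10% fetal bovine serum at 37 °C, humidified 5% CO2. They were exposed to compound for 4 days, and viability was then read by WST-8 colorimetric assay following the kit instructions.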
# [6] = system: LNCaP; assay: Growth inhibition in human LNCaP cells incubated for 4 days by WST-8 assay relative to control; format: functional; conditions: time 4 day
# Procedure, shortened: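 LNCaP cells grown in RPMI 1640 with 10% FBS, treated for 4 days. Viability read by WST-8 assay.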
# [7] = molecular target: T1, Androgen receptor (Homo sapiens, UniProt P10275); assay: Displacement of Fluormone AL Green from androgen receptor LBD (unknown origin) incubated for 4 hrs by fluorescence polarization assay
# T1 sequence (P10275 whole entry): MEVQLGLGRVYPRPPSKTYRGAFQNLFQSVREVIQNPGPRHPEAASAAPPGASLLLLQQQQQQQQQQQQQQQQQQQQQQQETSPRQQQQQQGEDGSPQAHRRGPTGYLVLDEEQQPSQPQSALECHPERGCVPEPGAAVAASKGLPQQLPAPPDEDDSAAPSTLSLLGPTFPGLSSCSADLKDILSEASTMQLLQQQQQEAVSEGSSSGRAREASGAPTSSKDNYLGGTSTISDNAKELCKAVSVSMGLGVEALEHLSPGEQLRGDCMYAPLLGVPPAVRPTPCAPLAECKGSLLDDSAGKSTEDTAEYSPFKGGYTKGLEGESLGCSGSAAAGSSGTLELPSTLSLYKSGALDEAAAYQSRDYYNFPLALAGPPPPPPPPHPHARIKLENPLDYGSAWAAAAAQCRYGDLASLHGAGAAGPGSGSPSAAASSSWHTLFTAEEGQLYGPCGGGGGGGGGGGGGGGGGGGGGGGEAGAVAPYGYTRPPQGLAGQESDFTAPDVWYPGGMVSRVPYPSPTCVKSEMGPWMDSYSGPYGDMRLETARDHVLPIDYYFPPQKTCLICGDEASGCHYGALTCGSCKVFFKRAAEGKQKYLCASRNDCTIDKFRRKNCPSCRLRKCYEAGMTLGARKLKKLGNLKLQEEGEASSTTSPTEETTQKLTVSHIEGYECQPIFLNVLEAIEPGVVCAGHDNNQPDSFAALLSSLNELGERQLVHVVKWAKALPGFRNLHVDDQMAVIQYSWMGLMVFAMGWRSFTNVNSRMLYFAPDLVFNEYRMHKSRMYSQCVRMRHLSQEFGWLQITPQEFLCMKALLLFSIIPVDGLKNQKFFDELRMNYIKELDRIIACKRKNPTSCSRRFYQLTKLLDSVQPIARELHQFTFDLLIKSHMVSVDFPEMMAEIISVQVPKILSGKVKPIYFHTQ
# [8] = molecular target: T2, Androgen receptor (Homo sapiens) (UniProt P10275); assay: Displacement of Fluormone AL Green from androgen receptor LBD (unknown origin) at 1 uM incubated for 4 hrs by fluorescence polarization assay relative to control
# T2 sequence (whole entry): T1 sequence (P10275 whole entry)
structure (smiles),measurement,setting,value
N#Cc1ccc(O[C@H]2CC[C@H](NC(=O)c3ccc(N4CCC(CN5CCN(c6cc7c(cc6F)C(=O)N(C6CCC(=O)NC6=O)C7=O)CC5)CC4)nn3)CC2)cc1Cl (stereo partly specified) [BAVDEGALUTAMIDE],concentration at 1 h,[1],55 ng/mL
same,concentration at 3 h,[2],124 ng/mL
same,concentration at 6 h,[3],110 ng/mL
same,concentration at 24 h,[4],70 ng/mL
same,Imax,[5],88%
same,Imax,[6],90%
N#Cc1ccc(N2CCC3(CCN(c4ccccc4)CC3)C2)cc1Cl,IC50,[7],> 1000 nM
same,inhibition,[8],30%
CN1CCN(c2ccc(C(=O)N3CCC4(CC3)CCN(c3ccc(C#N)c(Cl)c3)C4)cc2)CC1,IC50,[7],800 nM
CN1CCN(C(=O)c2ccc(N3CCC4(CC3)CCN(c3ccc(C#N)c(Cl)c3)C4)cc2)CC1,IC50,[7],78 nM
N#Cc1ccc(N2CCC3(CCN(C(=O)c4ccccc4)CC3)C2)cc1Cl,IC50,[7],1700 nM
